Measurements: ChEMBL document CHEMBL1154690, “Identification of novel, selective, and stable inhibitors of class II histone deacetylases. Validation studies of the inhibition of the enzymatic activity of HDAC4 by small molecules as a novel approach for cancer therapy” (J Med Chem, 2009)
pEC50, pIC50: −log10 of the molar value.

Key:
[1] = Metabolic stability in human HCT116 cells assessed as half life by LC-MS/MS analysis; format: ADME, cell-based, HCT-116
[2] = Inhibition of wild type HDAC4 (653-1084) from Escherichia coli
Summary of the method: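 Wild-type HDAC4 expressed in bacteria was assayed with an unnatural trifluoroacetyl-lysine substrate to boost its enzymatic efficiency.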

Histone deacetylase 1 [3] = target: T1, Histone deacetylase 1 (Homo sapiens, UniProt Q13547); assay: Inhibition of HDAC1
[4] = target: T2, Protein deacetylase HDAC6 (Homo sapiens, UniProt Q9UBN7); assay: Inhibition of HDAC6
T2 sequence (Q9UBN7 whole entry): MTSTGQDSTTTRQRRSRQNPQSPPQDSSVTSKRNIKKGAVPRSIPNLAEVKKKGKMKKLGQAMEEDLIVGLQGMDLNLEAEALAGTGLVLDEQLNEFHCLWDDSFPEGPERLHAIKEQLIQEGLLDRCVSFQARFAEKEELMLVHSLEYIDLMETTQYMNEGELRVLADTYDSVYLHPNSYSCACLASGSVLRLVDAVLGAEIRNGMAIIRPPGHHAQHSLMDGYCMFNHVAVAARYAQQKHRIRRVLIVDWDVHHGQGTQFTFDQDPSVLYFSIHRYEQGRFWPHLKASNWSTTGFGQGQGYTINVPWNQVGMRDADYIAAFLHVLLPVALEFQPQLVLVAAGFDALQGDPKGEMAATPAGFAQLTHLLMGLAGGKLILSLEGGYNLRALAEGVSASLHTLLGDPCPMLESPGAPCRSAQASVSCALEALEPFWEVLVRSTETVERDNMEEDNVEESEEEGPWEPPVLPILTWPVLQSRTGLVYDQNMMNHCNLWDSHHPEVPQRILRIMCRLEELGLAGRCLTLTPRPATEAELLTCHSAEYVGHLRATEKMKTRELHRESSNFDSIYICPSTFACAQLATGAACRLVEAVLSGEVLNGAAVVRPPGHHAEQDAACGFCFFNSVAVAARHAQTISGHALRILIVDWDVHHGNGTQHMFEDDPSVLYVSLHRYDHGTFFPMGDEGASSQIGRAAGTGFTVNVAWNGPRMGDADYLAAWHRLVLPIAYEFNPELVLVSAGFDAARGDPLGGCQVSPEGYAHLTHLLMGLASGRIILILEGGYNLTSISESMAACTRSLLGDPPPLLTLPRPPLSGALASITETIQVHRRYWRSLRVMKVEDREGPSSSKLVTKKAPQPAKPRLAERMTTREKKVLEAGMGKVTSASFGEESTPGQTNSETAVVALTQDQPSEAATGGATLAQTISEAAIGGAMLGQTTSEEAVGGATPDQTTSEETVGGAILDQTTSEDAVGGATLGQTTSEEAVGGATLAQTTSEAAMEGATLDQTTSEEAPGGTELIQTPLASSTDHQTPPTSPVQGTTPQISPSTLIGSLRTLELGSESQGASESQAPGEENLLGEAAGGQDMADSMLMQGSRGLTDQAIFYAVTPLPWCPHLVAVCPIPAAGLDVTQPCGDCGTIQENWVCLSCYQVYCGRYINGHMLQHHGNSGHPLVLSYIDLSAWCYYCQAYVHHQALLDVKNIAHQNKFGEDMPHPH

[5] = Metabolic stability in S9 fraction of human HACT116 cells assessed as half life by LC-MS/MS analysis; format: ADME, subcellular; settings: S9 fraction of HACT116 (HCT116) cells
[6] = Inhibition of constitutively active mutant HDAC4 (653-1084) from Escherichia coli
Summary of the method: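 Bacterially expressed HDAC4 carrying an H-to-Y active-site mutation, giving a constitutively active mutant enzyme, was used in the enzymatic inhibition assay.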

[7] = Selectivity ratio of IC50 for Escherichia coli HDAC4 WT (653-1084) to IC50 for HDAC1
Histone deacetylase 1 [8] = target: T1, Histone deacetylase 1; assay: Inhibition of HDAC1 in human HCT116 cells assessed as inhibition of histone-H3 deacetylation after 24 hrs; format: cell-based, HCT-116
Summary of the method: (§1)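 HCT116 cells were exposed to inhibitor for 72 h in the proliferation assay, or for 24 h for the histone H3 and α-tubulin deacetylation read-outs. Medium was replaced with fresh inhibitor every 12 h throughout. EC50 was taken as the mean of two independent determinations.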

HCT-116 = assay: Antiproliferative activity against human HCT116 cells after 72 hrs; format: functional, cell-based; settings: HCT-116, 72 h; summary of the method: as §1
[9] = target: T2, Protein deacetylase HDAC6; assay: Inhibition of HDAC6 in human HCT116 cells assessed as alpha-tubulin hyperacetylation after 24 hrs; format: cell-based, HCT-116; summary of the method: as §1

T1 sequence (Q13547 whole entry): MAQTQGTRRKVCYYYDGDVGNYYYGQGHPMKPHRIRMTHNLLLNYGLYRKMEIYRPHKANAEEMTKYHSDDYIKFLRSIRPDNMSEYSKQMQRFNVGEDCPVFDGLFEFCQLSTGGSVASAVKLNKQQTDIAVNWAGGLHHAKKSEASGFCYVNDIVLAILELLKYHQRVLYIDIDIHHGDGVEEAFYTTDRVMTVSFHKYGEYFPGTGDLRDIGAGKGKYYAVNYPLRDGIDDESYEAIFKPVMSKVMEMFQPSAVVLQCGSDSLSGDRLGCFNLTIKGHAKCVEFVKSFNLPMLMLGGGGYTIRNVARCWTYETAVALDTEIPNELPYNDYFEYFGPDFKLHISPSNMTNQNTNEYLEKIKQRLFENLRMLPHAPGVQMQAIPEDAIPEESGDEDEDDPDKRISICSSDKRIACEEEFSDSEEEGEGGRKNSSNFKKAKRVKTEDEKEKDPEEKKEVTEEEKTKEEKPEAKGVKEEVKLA

N#Cc1ccc(-c2ccc(C(=O)C(F)(F)F)s2)cc1
half-life [1]: 8 h
pIC50 [2]: 6.80
pIC50 (Histone deacetylase 1 [3]): 5.57
pIC50 [4]: 7.39
half-life [5]: > 2 h
pIC50 [6]: 7.85

O=C(c1ccc(-c2nc(CS(=O)(=O)Cc3ccc(F)cc3)no2)s1)C(F)(F)F
pIC50 [2]: 7.22
half-life [5]: > 2 h
pIC50 [6]: 6.17

CC(=O)c1ccc(-c2ccc(C(=O)C(F)(F)F)s2)cc1
pIC50 [2]: 7.14
pIC50 (Histone deacetylase 1 [3]): < 5.00
pIC50 [4]: 7.54
half-life [5]: > 2 h
pIC50 [6]: 7.92

O=C(c1ccc(-c2ccccn2)s1)C(F)(F)F
pIC50 [2]: 6.27
pIC50 (Histone deacetylase 1 [3]): < 6.00
pIC50 [4]: < 6.00
pIC50 [6]: < 6.00

COc1ccc(-c2ccc(C(=O)C(F)(F)F)s2)cc1
pIC50 [2]: 6.96
pIC50 (Histone deacetylase 1 [3]): < 6.00
pIC50 [4]: < 6.00
pIC50 [6]: < 6.00

O=C(c1cnc(-c2ccccc2)s1)C(F)(F)F
Ratio IC50 [7]: 25
pIC50 [2]: 6.89
pIC50 (Histone deacetylase 1 [3]): 5.43
pIC50 [4]: 6.68
half-life [5]: 0.25 h
pIC50 [6]: 6.72

COc1cccc(-c2ccc(C(=O)C(F)(F)F)s2)c1
pIC50 [2]: 5.42
pIC50 (Histone deacetylase 1 [3]): < 5.00
pIC50 [4]: 5.51
pIC50 [6]: < 5.30

CS(=O)(=O)Cc1noc(-c2ccc(C(=O)C(F)(F)F)s2)n1
Ratio IC50 [7]: > 100
pIC50 [2]: 7.62
pEC50 (Histone deacetylase 1 [8]): 5.05
pEC50 (HCT-116): 4.89
pIC50 (Histone deacetylase 1 [3]): 5.57
pIC50 [4]: 6.64
pEC50 [9]: 6.19
half-life [5]: > 2 h
pIC50 [6]: 6.11

O=C(c1ccc(-c2ccc3nccnc3c2)s1)C(F)(F)F
pIC50 [2]: 6.80
pIC50 (Histone deacetylase 1 [3]): 6.04
pIC50 [4]: 7.82
half-life [5]: 0.167 h
pIC50 [6]: 7.27

O=C(O)c1cccc(-c2ccc(C(=O)C(F)(F)F)s2)c1
half-life [1]: 11 h
pIC50 [2]: 6.51
pEC50 (Histone deacetylase 1 [8]): < 4.30
pEC50 (HCT-116): < 4.30
pIC50 (Histone deacetylase 1 [3]): 4.89
pIC50 [4]: 7.15
pEC50 [9]: 6.00
pIC50 [6]: 7.02

O=C(O)c1ccc(-c2ccc(C(=O)C(F)(F)F)s2)cc1
pIC50 [2]: 7.13
pIC50 (Histone deacetylase 1 [3]): 5.60
pIC50 [4]: 7.57
pIC50 [6]: 7.22

O=C(c1cc(-c2ccccc2)cs1)C(F)(F)F
pIC50 [2]: 5.49
pIC50 (Histone deacetylase 1 [3]): < 5.00
pIC50 [4]: 5.72
pIC50 [6]: < 5.00

O=C(c1ccc(-c2ccc3[nH]ccc3c2)s1)C(F)(F)F
pIC50 [2]: < 5.00
pIC50 (Histone deacetylase 1 [3]): < 5.00
pIC50 [4]: < 5.30
pIC50 [6]: 5.21

O=C(c1ccc(-c2ccccc2)s1)C(F)(F)F
pIC50 [2]: 5.55
pIC50 (Histone deacetylase 1 [3]): < 4.70
pIC50 [4]: 6.77
pIC50 [6]: 5.55

COc1ccccc1-c1ccc(C(=O)C(F)(F)F)s1
pIC50 [2]: < 5.00
pIC50 (Histone deacetylase 1 [3]): < 5.00
pIC50 [4]: 5.20
pIC50 [6]: 5.46

CCCS(=O)(=O)Cc1noc(-c2ccc(C(=O)C(F)(F)F)s2)n1
pIC50 [2]: 7.52
pIC50 [6]: 6.28

O=C(c1ccc(-c2ccc3c(c2)OCCO3)s1)C(F)(F)F
pIC50 [2]: < 5.00
pIC50 (Histone deacetylase 1 [3]): < 5.00
pIC50 [4]: 7.43
pIC50 [6]: 5.85

O=C(c1ccc(-c2nc(CS(=O)(=O)c3cccs3)no2)s1)C(F)(F)F
half-life [1]: 6 h
pIC50 [2]: 7.46
half-life [5]: 0.867 h
pIC50 [6]: 6.00

CN(Cc1ccc2nccnc2c1)C(=O)c1ccc(C(=O)C(F)(F)F)s1
pIC50 [2]: 7.01
half-life [5]: 0.25 h
pIC50 [6]: 7.06
